Data as given in publication PMC9780517 (Experimental and Therapeutic Medicine, 2022).
Entries after “also recorded” stand apart in the source; their conditions may differ.

Columns and labels:
hiPSC-CMs [1] = test: Myocardial cell activity; format: cell-based, human; details: for Effect on Ampl (cell activity / cell viability) / Effect on BPM (beats per minute): concentration relative to ETPC
Method in brief: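 Human iPSC-derived cardiomyocytes (mostly ventricular; four batches) were grown 14-21 days on fibronectin-coated impedance/field-potential sensor plates at 37°C, 5% CO2. The medium was changed on dosing day, and test compound was added 3-4 h later, with 0.1% DMSO as control. Reads were taken every 30 min for 2 h, then every 2 h for >24 h. There were 3-4 concentrations, triplicate wells each. Ampl and BPM were normalized to pre-dose values.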

[2] = after intravenous administration; cited from earlier work
hiPSC-CMs [3] = test: Field potential; format: cell-based, human; details: for FPDc prolongation (in words): concentration relative to ETPC
[4] = ref 21 (Blinova et al); cited from earlier work

| Structure (SMILES) | Effect on Ampl (cell activity / cell viability) (hiPSC-CMs [1]) | Effect on BPM (beats per minute) (hiPSC-CMs [1]) | Arrhythmia-like waveforms (in words) (hiPSC-CMs [3]) | further results |
| --- | --- | --- | --- | --- |
| CCCCc1oc2ccccc2c1C(=O)c1cc(I)c(OCCN(CC)CC)c(I)c1 [Amiodarone] | decreased the cell activity of cardiomyocytes at concentrations greater than ETPC | decreased BPM at a concentration greater than ETPC |  | TdP incidence [2]: ~ 15% |
| COc1ccc(CCN2CCC(Nc3nc4ccccc4n3Cc3ccc(F)cc3)CC2)cc1 [Astemizole] | decreased the activity of cardiomyocytes at a concentration higher than ETPC | decrease BPM | caused arrhythmia-like waveforms |  |
| CN1CCN(CCCCN2C(=O)CN(/N=C/c3ccc(-c4ccc(Cl)cc4)o3)C2=O)CC1 [Azimilide] |  |  | induce arrhythmia-like waveforms | FPDc prolongation (in words) (hiPSC-CMs [3]): FPDc prolongation at concentrations lower than ETPC |
| CC(C)COCC(CN(Cc1ccccc1)c1ccccc1)N1CCCC1 (stereo not drawn) [Bepridil] |  |  | induce arrhythmia-like waveforms | Concentration at which arrhythmia-like waveforms were observed (hiPSC-CMs [3]): 312.5 times of the ETPC; FPDc prolongation (in words) (hiPSC-CMs [3]): not induce FPDc prolongation; also recorded: no FPDc prolongation was observed; Predicted risk, LR model of Blinova et al [4]: low-risk |
| CN(C)CCCN1c2ccccc2Sc2ccc(Cl)cc21 [Chlorpromazine] | decreased the activity of cardiomyocytes at a concentration higher than ETPC | decrease BPM |  | Predicted risk, LR model of Blinova et al [4]: low-risk |
| COc1cc(N)c(Cl)cc1C(=O)NC1CCN(CCCOc2ccc(F)cc2)CC1OC (stereo not drawn) [Cisapride] | decreased the activity of cardiomyocytes at a concentration higher than ETPC | decrease BPM |  |  |
| CC[C@H]1OC(=O)[C@H](C)[C@@H](O[C@H]2C[C@@](C)(OC)[C@@H](O)[C@H](C)O2)[C@H](C)[C@@H](O[C@@H]2O[C@H](C)C[C@H](N(C)C)[C@H]2O)[C@](C)(OC)C[C@@H](C)C(=O)[C@H](C)[C@@H](O)[C@]1(C)O [Clarithromycin] | decreased the activity of cardiomyocytes at a concentration higher than ETPC | decrease BPM |  | FPDc prolongation (in words) (hiPSC-CMs [3]): no FPDc prolongation was observed; also recorded: FPDc showed shortening; FPDc prolongation at the highest concentration (hiPSC-CMs [3]; highest concentration of 100 µM, repeated in triplicate): no FPDc prolongation was observed |
| CN1CCN(C2=Nc3cc(Cl)ccc3Nc3ccccc32)CC1 [Clozapine] |  |  | caused arrhythmia-like waveforms | Concentration at which FPDc prolongation was observed (hiPSC-CMs [3]): 42 % of the ETPC |
| COc1ccc([C@@H]2Sc3ccccc3N(CCN(C)C)C(=O)[C@@H]2OC(C)=O)cc1 [Diltiazem] | decreased the activity of cardiomyocytes at a concentration higher than ETPC | BPM was decreased |  |  |
| CC(C)N(CCC(C(N)=O)(c1ccccc1)c1ccccn1)C(C)C (stereo not drawn) [Disopyramide] | decreased cell activity at concentrations less than ETPC |  | induce arrhythmia-like waveforms | FPDc prolongation (in words) (hiPSC-CMs [3]): FPDc prolongation at concentrations lower than ETPC |
| CN(CCOc1ccc(NS(C)(=O)=O)cc1)CCc1ccc(NS(C)(=O)=O)cc1 [Dofetilide] |  |  | no arrhythmia-like events were observed; also recorded: No arrhythmia-like waveforms were observed | Concentration at which arrhythmia-like waveforms were observed (hiPSC-CMs [3]): > 150 times of the ETPC; FPDc prolongation (in words) (hiPSC-CMs [3]): FPDc prolongation at concentrations higher than ETPC; Beating of the cells at the maximum concentration (hiPSC-CMs [1]; 0.3 µm (150 times of the ETPC)): cells stopped beating |
| O=c1[nH]c2ccccc2n1CCCN1CCC(n2c(=O)[nH]c3cc(Cl)ccc32)CC1 [Domperidone] |  |  | caused arrhythmia-like waveforms |  |
| O=C(CCCN1CC=C(n2c(=O)[nH]c3ccccc32)CC1)c1ccc(F)cc1 [Droperidol] | decreased the activity of cardiomyocytes at a concentration higher than ETPC | decrease BPM | caused arrhythmia-like waveforms |  |
| O=C(NCC1CCCCN1)c1cc(OCC(F)(F)F)ccc1OCC(F)(F)F (stereo not drawn) [Flecainide] |  |  |  | Concentration at which arrhythmia-like waveforms were observed (hiPSC-CMs [3]): 1.33 times of the ETPC |
| CCCCCCCN(CC)CCCC(O)c1ccc(NS(C)(=O)=O)cc1 (stereo not drawn) [Ibutilide] | decreased cell activity at concentrations less than ETPC | BPM decrease at concentrations less than ETPC | induce arrhythmia-like waveforms | Concentration at which arrhythmia-like waveforms were observed (hiPSC-CMs [3]): 10 % of the ETPC; FPDc prolongation (in words) (hiPSC-CMs [3]): FPDc prolongation at concentrations lower than ETPC |
| CCOC(=O)N1CCC(=C2c3ccc(Cl)cc3CCc3cccnc32)CC1 [Loratadine] | decreased the activity of cardiomyocytes at a concentration higher than ETPC |  |  |  |
| CCC(=O)C(CC(C)N(C)C)(c1ccccc1)c1ccccc1 (stereo not drawn) [Methadone] | decreased the cell activity of cardiomyocytes at concentrations greater than ETPC | decreased BPM at a concentration greater than ETPC |  |  |

| Structure (SMILES) | Effect on Ampl (cell activity / cell viability) (hiPSC-CMs [1]) | Effect on BPM (beats per minute) (hiPSC-CMs [1]) | Arrhythmia-like waveforms (in words) (hiPSC-CMs [3]) | further results |
| --- | --- | --- | --- | --- |
| COCCc1ccc(OCC(O)CNC(C)C)cc1 (stereo not drawn) [Metoprolol] | decreased the activity of cardiomyocytes at a concentration higher than ETPC | BPM was decreased |  | Concentration at which FPDc prolongation was observed (hiPSC-CMs [3]): 6 % of the ETPC |
| Cc1cccc(C)c1OCC(C)N (stereo not drawn) [Mexiletine] | decreased the activity of cardiomyocytes at a concentration higher than ETPC | BPM was decreased |  | Concentration at which FPDc prolongation was observed (hiPSC-CMs [3]): 1.2 times of the ETPC |
| COc1c(N2C[C@@H]3CCCN[C@@H]3C2)c(F)cc2c(=O)c(C(=O)O)cn(C3CC3)c12 [Moxifloxacin] |  | decreased BPM at a concentration greater than ETPC |  |  |
| NC(=O)c1cccnc1 [Nicotinamide] | decreased the cell activity of cardiomyocytes at concentrations greater than ETPC | decreased BPM |  |  |
| COC(=O)C1=C(C)NC(C)=C(C(=O)OC)C1c1ccccc1[N+](=O)[O-] [Nifedipine] | decreased the activity of cardiomyocytes at a concentration higher than ETPC |  |  |  |
| CCOC(=O)C1=C(C)NC(C)=C(C(=O)OC)C1c1cccc([N+](=O)[O-])c1 (stereo not drawn) [Nitrendipine] | decreased the activity of cardiomyocytes at a concentration higher than ETPC |  |  | Concentration at which arrhythmia-like waveforms were observed (hiPSC-CMs [3]): 331.1 times of the ETPC |
| Cc1nccn1CC1CCc2c(c3ccccc3n2C)C1=O (stereo not drawn) [Ondansetron] | decreased the activity of cardiomyocytes at a concentration higher than ETPC | decrease BPM | caused arrhythmia-like waveforms | Concentration at which arrhythmia-like waveforms were observed (hiPSC-CMs [3]): 81 % of the ETPC |
| O=c1[nH]c2ccccc2n1C1CCN(CCCC(c2ccc(F)cc2)c2ccc(F)cc2)CC1 [Pimozide] | decreased the activity of cardiomyocytes at a concentration higher than ETPC | decrease BPM | caused arrhythmia-like waveforms |  |
| C=C[C@H]1C[N@@]2CC[C@H]1C[C@@H]2[C@@H](O)c1ccnc2ccc(OC)cc12 [Quinidine] | decreased cell activity at concentrations less than ETPC | BPM decrease at concentrations less than ETPC | induce arrhythmia-like waveforms | FPDc prolongation (in words) (hiPSC-CMs [3]): FPDc prolongation at concentrations lower than ETPC |
| COc1ccccc1OCC(O)CN1CCN(CC(=O)Nc2c(C)cccc2C)CC1 (stereo not drawn) [Ranolazine] |  |  |  | Concentration at which FPDc prolongation was observed (hiPSC-CMs [3]): 51 % of the ETPC; Concentration at which arrhythmia-like waveforms were observed (hiPSC-CMs [3]): 15.4 times of the ETPC |
| Cc1nc2n(c(=O)c1CCN1CCC(c3noc4cc(F)ccc34)CC1)CCCC2 [Risperidone] | decreased the activity of cardiomyocytes at a concentration higher than ETPC | decrease BPM | caused arrhythmia-like waveforms | Concentration at which arrhythmia-like waveforms were observed (hiPSC-CMs [3]): 555.6 times of the ETPC; Predicted risk, LR model of Blinova et al [4]: low-risk |
| CC(C)NCC(O)c1ccc(NS(C)(=O)=O)cc1 (stereo not drawn) [Sotalol] |  | BPM decrease at concentrations less than ETPC | induce arrhythmia-like waveforms | FPDc prolongation (in words) (hiPSC-CMs [3]): FPDc prolongation at concentrations lower than ETPC |
| CC/C(=C(\c1ccccc1)c1ccc(OCCN(C)C)cc1)c1ccccc1 [Tamoxifen] | decreased the activity of cardiomyocytes at a concentration higher than ETPC | BPM was decreased |  | Concentration at which arrhythmia-like waveforms were observed (hiPSC-CMs [3]): 142.9 times of the ETPC |
| CC(C)(C)c1ccc(C(O)CCCN2CCC(C(O)(c3ccccc3)c3ccccc3)CC2)cc1 (stereo not drawn) [Terfenadine] | decreased the activity of cardiomyocytes at a concentration higher than ETPC | decrease BPM |  |  |
| COc1cc2c(Nc3ccc(Br)cc3F)ncnc2cc1OCC1CCN(C)CC1 [Vandetanib] |  | BPM decrease at concentrations less than ETPC | induce arrhythmia-like waveforms | FPDc prolongation (in words) (hiPSC-CMs [3]): FPDc prolongation at concentrations higher than ETPC |
| COc1ccc(CCN(C)CCCC(C#N)(c2ccc(OC)c(OC)c2)C(C)C)cc1OC (stereo not drawn) [Verapamil] | decreased the activity of cardiomyocytes at a concentration higher than ETPC |  |  |  |
